Columns and labels:
Format in all cases: functional
NCI-H522 = experiment: Growth inhibition of human NCI-H522 cells after 48 hrs by sulforhodamine B assay; conditions: NCI-H522, 48 h
In short: (§1)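 NCI 60-cell-line panel. Cells are grown in RPMI1640 with 5% fetal calf serum and 2 mM L-glutamine, seeded at a density set by growth characteristics, and preincubated 24 h. Compound is tested at a minimum of five concentrations at 10-fold dilution, with 48 h continuous exposure. Viability is read by sulforhodamine B protein assay. GI50, TGI and LC50 come from dose-response curves.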

CAKI-1 = experiment: Growth inhibition of human Caki1 cells after 48 hrs by sulforhodamine B assay; conditions: CAKI-1, 48 h; in short: as §1
NCI-H460 [1] = experiment: Antiproliferative activity against human NCI-H460 cells assessed as cell growth at 100 uM after 48 hrs by alamar blue assay; conditions: NCI-H460, 48 h, read-out: Activity
In short: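 NCI three-cell-line primary screen. Cells are seeded and preincubated in microtiter plates. Compound is added at a single 10^-4 M concentration and cultures are incubated 48 h. The end-point is read with alamar blue. Results are given as percent growth relative to untreated control cells.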

HCC 2998 = experiment: Growth inhibition of human HCC2998 cells after 48 hrs by sulforhodamine B assay; conditions: HCC 2998, 48 h; in short: as §1
NCI-H226 = experiment: Growth inhibition of human NCI-H226 cells after 48 hrs by sulforhodamine B assay; conditions: NCI-H226, 48 h; in short: as §1
[2] = Growth inhibition of human […] cells after 48 hrs by sulforhodamine B assay; in short: as §1
UACC-257 = experiment: Growth inhibition of human UACC257 cells after 48 hrs by sulforhodamine B assay; conditions: UACC-257, 48 h
In short: (§2)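 NCI 60-cell-line panel (nine cancer types), with cells grown in RPMI1640 plus 5% fetal calf serum and 2 mM L-glutamine. Cells are seeded at a density that depends on the line and preincubated 24 h. Compounds are then applied at a minimum of five 10-fold dilutions over a 5-log range with 48 h continuous exposure. Viability is read by SRB protein assay, and GI50 is derived from dose-response curves in units of 10^-5 M.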

MDA-MB-231 = experiment: Growth inhibition of human MDA-MB-231 cells after 48 hrs by sulforhodamine B assay; conditions: MDA-MB-231, 48 h; in short: as §1
KM12 = experiment: Growth inhibition of human KM12 cells after 48 hrs by sulforhodamine B assay; conditions: KM12, 48 h; in short: as §1
SK-MEL-5 = experiment: Growth inhibition of human SK-MEL-5 cells after 48 hrs by sulforhodamine B assay; conditions: SK-MEL-5, 48 h; in short: as §1
K562 = experiment: Growth inhibition of human K562 cells after 48 hrs by sulforhodamine B assay; conditions: K562, 48 h; in short: as §1
OVCAR-8 = experiment: Growth inhibition of human OVCAR8 cells after 48 hrs by sulforhodamine B assay; conditions: OVCAR-8, 48 h; in short: as §1
OVCAR-3 = experiment: Growth inhibition of human OVCAR-3 cells after 48 hrs by sulforhodamine B assay; conditions: OVCAR-3, 48 h; in short: as §1
SR = experiment: Growth inhibition of human SR cells after 48 hrs by sulforhodamine B assay; in short: as §2
SF-295 = experiment: Growth inhibition of human SF295 cells after 48 hrs by sulforhodamine B assay; conditions: SF-295, 48 h; in short: as §1
LOX IMVI = experiment: Growth inhibition of human LOXIMVI cells after 48 hrs by sulforhodamine B assay; in short: as §1
SW-620 = experiment: Growth inhibition of human SW620 cells after 48 hrs by sulforhodamine B assay; conditions: SW-620, 48 h; in short: as §2
U-251 = experiment: Growth inhibition of human U251 cells after 48 hrs by sulforhodamine B assay; conditions: U-251, 48 h; in short: as §2
MCF7 = experiment: Growth inhibition of human MCF7 cells after 48 hrs by sulforhodamine B assay; conditions: MCF7, 48 h; in short: as §1
NCI-H460 [3] = experiment: Growth inhibition of human NCI-H460 cells after 48 hrs by sulforhodamine B assay; conditions: NCI-H460, 48 h; in short: as §1
UO-31 = experiment: Growth inhibition of human UO31 cells after 48 hrs by sulforhodamine B assay; conditions: UO-31, 48 h; in short: as §2
NCI-H23 = experiment: Growth inhibition of human NCI-H23 cells after 48 hrs by sulforhodamine B assay; conditions: NCI-H23, 48 h; in short: as §1
[4] = Growth inhibition of human Hs 578T cells after 48 hrs by sulforhodamine B assay; in short: as §1
CCRF-CEM = experiment: Growth inhibition of human CCRF-CEM cells after 48 hrs by sulforhodamine B assay; in short: as §1
786-0 = experiment: Growth inhibition of human 786-0 cells after 48 hrs by sulforhodamine B assay; conditions: 786-0, 48 h; in short: as §1
UACC-62 = experiment: Growth inhibition of human UACC62 cells after 48 hrs by sulforhodamine B assay; conditions: UACC-62, 48 h; in short: as §2
MOLT-4 = experiment: Growth inhibition of human MOLT4 cells after 48 hrs by sulforhodamine B assay; conditions: MOLT-4, 48 h; in short: as §1
HT-29 = experiment: Growth inhibition of human HT-29 cells after 48 hrs by sulforhodamine B assay; conditions: HT-29, 48 h; in short: as §1
SK-MEL-28 = experiment: Growth inhibition of human SK-MEL-28 cells after 48 hrs by sulforhodamine B assay; conditions: SK-MEL-28, 48 h; in short: as §1
HCT-15 = experiment: Growth inhibition of human HCT15 cells after 48 hrs by sulforhodamine B assay; conditions: HCT-15, 48 h; in short: as §1
HOP-62 = experiment: Growth inhibition of human HOP62 cells after 48 hrs by sulforhodamine B assay; conditions: HOP-62, 48 h; in short: as §1
[5] = read-out: LC50 (the source's name)

Question: With `COc1ccc(/C=N/c2nc3[nH]nc(C)n3c(=O)c2S(=O)(=O)NN2C(=O)C(CN3CCOCC3)SC2c2cccs2)cc1` (stereo unspecified) as the compound, how does the GI50 (NCI-H522) read?
Answer: 4.35 µM

Question: And the TGI (NCI-H522)?
Answer: 27.3 µM

Question: And the GI50 (CAKI-1)?
Answer: 12.1 µM

Question: What about the LC50 (50% lethal concentration) (CAKI-1) of the same compound?
Answer: > 100 µM

Question: And the TGI (CAKI-1)?
Answer: > 100 µM

Question: And the growth at 100 µM (NCI-H460 [1])?
Answer: 13%

Question: What about the GI50 (HCC 2998) of the same compound?
Answer: 3.96 µM

Question: What about the LC50 (HCC 2998) of the same compound?
Answer: 64.8 µM

Question: And the TGI (HCC 2998)?
Answer: 31.3 µM

Question: What about the GI50 (NCI-H226) of the same compound?
Answer: 24.5 µM

Question: And the LC50 (concentration killing 50% of cells) (NCI-H226)?
Answer: > 100 µM

Question: What about the TGI (NCI-H226) of the same compound?
Answer: > 100 µM

Question: What about the GI50 [2] of the same compound?
Answer: 3.86 µM

Question: And the TGI [2]?
Answer: 26.2 µM

Question: What about the CC50 [2, 5] of the same compound?
Answer: > 100 µM

Question: What about the GI50 (UACC-257) of the same compound?
Answer: 6.77 µM

Question: What about the LC50 (UACC-257) of the same compound?
Answer: > 100 µM

Question: And the TGI (UACC-257)?
Answer: > 100 µM

Question: What about the GI50 (MDA-MB-231) of the same compound?
Answer: 11.7 µM

Question: And the LC50 (50% lethal concentration) (MDA-MB-231)?
Answer: > 100 µM

Question: And the TGI (MDA-MB-231)?
Answer: 56.1 µM

Question: And the GI50 (KM12)?
Answer: 4.06 µM

Question: What about the GI50 (SK-MEL-5) of the same compound?
Answer: 3.71 µM

Question: And the TGI (SK-MEL-5)?
Answer: 24 µM

Question: What about the CC50 (SK-MEL-5; [5]) of the same compound?
Answer: > 100 µM

Question: And the GI50 (K562)?
Answer: 2.34 µM

Question: What about the LC50 (K562) of the same compound?
Answer: > 100 µM

Question: And the TGI (K562)?
Answer: 11.3 µM

Question: And the GI50 (OVCAR-8)?
Answer: 60.6 µM

Question: What about the TGI (OVCAR-8) of the same compound?
Answer: > 100 µM

Question: What about the GI50 (OVCAR-3) of the same compound?
Answer: 3.6 µM

Question: What about the LC50 (concentration killing 50% of cells) (OVCAR-3) of the same compound?
Answer: > 100 µM

Question: And the TGI (OVCAR-3)?
Answer: > 100 µM

Question: What about the GI50 (SR) of the same compound?
Answer: 1.1 µM

Question: And the LC50 (concentration killing 50% of cells) (SR)?
Answer: 9.2 µM

Question: What about the TGI (SR) of the same compound?
Answer: 3.2 µM

Question: What about the GI50 (SF-295) of the same compound?
Answer: 4.69 µM

Question: What about the LC50 (concentration killing 50% of cells) (SF-295) of the same compound?
Answer: > 100 µM

Question: And the TGI (SF-295)?
Answer: > 100 µM

Question: What about the GI50 (LOX IMVI) of the same compound?
Answer: 8.97 µM

Question: And the TGI (LOX IMVI)?
Answer: > 100 µM

Question: And the GI50 (SW-620)?
Answer: 6.11 µM

Question: What about the GI50 (U-251) of the same compound?
Answer: 15.6 µM

Question: What about the LC50 (U-251) of the same compound?
Answer: > 100 µM

Question: And the TGI (U-251)?
Answer: > 100 µM

Question: And the GI50 (MCF7)?
Answer: 3.18 µM

Question: And the TGI (MCF7)?
Answer: > 100 µM

Question: And the GI50 (NCI-H460 [3])?
Answer: 5.32 µM

Question: And the TGI (NCI-H460 [3])?
Answer: > 100 µM

Question: And the GI50 (UO-31)?
Answer: 14.5 µM

Question: And the LC50 (UO-31)?
Answer: > 100 µM

Question: What about the TGI (UO-31) of the same compound?
Answer: 86.4 µM

Question: What about the GI50 (NCI-H23) of the same compound?
Answer: 44.5 µM

Question: And the TGI (NCI-H23)?
Answer: > 100 µM

Question: And the GI50 [4]?
Answer: 13.3 µM

Question: What about the LC50 (concentration killing 50% of cells) [4] of the same compound?
Answer: > 100 µM

Question: And the TGI [4]?
Answer: 82.1 µM

Question: What about the GI50 (CCRF-CEM) of the same compound?
Answer: 6.27 µM

Question: And the TGI (CCRF-CEM)?
Answer: > 100 µM

Question: And the GI50 (786-0)?
Answer: 5.82 µM

Question: What about the TGI (786-0) of the same compound?
Answer: > 100 µM

Question: What about the CC50 (786-0; [5]) of the same compound?
Answer: > 100 µM

Question: What about the GI50 (UACC-62) of the same compound?
Answer: 3.7 µM

Question: What about the TGI (UACC-62) of the same compound?
Answer: 31.4 µM

Question: And the CC50 (UACC-62; [5])?
Answer: > 100 µM

Question: And the GI50 (MOLT-4)?
Answer: 4.08 µM

Question: And the TGI (MOLT-4)?
Answer: 40.6 µM

Question: What about the CC50 (MOLT-4; [5]) of the same compound?
Answer: > 100 µM

Question: What about the GI50 (HT-29) of the same compound?
Answer: 19.4 µM

Question: What about the GI50 (SK-MEL-28) of the same compound?
Answer: 82.1 µM

Question: What about the TGI (SK-MEL-28) of the same compound?
Answer: > 100 µM

Question: And the GI50 (HCT-15)?
Answer: 4.52 µM

Question: And the TGI (HCT-15)?
Answer: 71.7 µM

Question: And the GI50 (HOP-62)?
Answer: 13.9 µM

Question: And the LC50 (HOP-62)?
Answer: > 100 µM

Question: And the TGI (HOP-62)?
Answer: > 100 µM

— ChEMBL document CHEMBL1153046, “Synthesis and antitumor activity of substituted triazolo[4,3-a]pyrimidin-6-sulfonamide with an incorporated thiazolidinone moiety” (2009)
